Assay outcomes deposited in PubChem by several laboratories.
rCAG binder: molecules binding r(CAG) RNA repeats; r(CAG) RNA repeat, TO-PRO-1 dye displacement fluorescence; inhibition, % at 3 µM; 1.3% of 370,000 active;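 active = inhibition above the plate cutoff, the mean of all test compounds on that plate plus 3 SD, cut at about 35% in these data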;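 also: higher means more dye released from RNA so lower well fluorescence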
LEDGF integ inh: blocks HIV-1 LEDGF/p75-dependent DNA integration; inhibition, % at 3.7 µM; TR-FRET IN-LEDGF/p75 DNA integration, Eu/Cy5; 0.64% of 370,000 active;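 active = inhibition above the screen-wide mean plus 3 SD, cut at about 13% in these data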;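 also: signal is the Cy5 over europium emission ratio at 671 and 618 nm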
CSN inh: CSN deneddylation inhibition | Purified CSN, SCF-Nedd8-OG deneddylation, fluorescence polarization | inhibition, % at 12.5 µM | 0.38% of 360,000 active;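 active = pattern-corrected inhibition above about 35%, with an unprinted fluorescence ratio check between 0.5 and 1.5, limit read from the data, passing the limit was not always enough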
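Material: human Csn5 produced in HEK293T cells; Input: enzyme 0.24 nM; Reagent: SCFSkp2-Nedd8OG substrate at 10 nM final; Dosing: 12.5 µM compound; Incubation: 90 min reaction at room temperature; Detection: fluorescence polarization of the substrate; Evaluation: % inhibition of substrate cleavage by Csn5; Control set: substrate-only high control, full reaction low control.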
ATG4B inhibitor: ATG4B (human) cysteine protease inhibition | Q9Y4P1 | ATG4B cleavage of LC3-PLA2, NBD-HPC fluorescence, 1 h | inhibition, % at 8.33 µM | 0.51% of 340,000 active; in the data active = inhibition above about 40%
MBD2 DNA inh: MBD2-methylated oligo binding inhibition. inhibition, % at 4.4 µM. AID 686964. TR-FRET, MBD2 binding to methylated oligonucleotide. 0.31% of 370,000 active. Q9UBB5; in the data active = inhibition above about 13%
UHRF1 binding: blocks human UHRF1 binding to methylated DNA; inhibition, % at 4.4 µM; 0.75% of 370,000 active; AID 687016; Q96T88; UHRF1 binding to methylated oligo, TR-FRET; in the data active = inhibition above about 21%;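 also: UHRF1 SRA domain binding a hemimethylated CpG hairpin DNA probe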
Target sequence (Q96T88 whole entry, looked up, the tested form may be a part): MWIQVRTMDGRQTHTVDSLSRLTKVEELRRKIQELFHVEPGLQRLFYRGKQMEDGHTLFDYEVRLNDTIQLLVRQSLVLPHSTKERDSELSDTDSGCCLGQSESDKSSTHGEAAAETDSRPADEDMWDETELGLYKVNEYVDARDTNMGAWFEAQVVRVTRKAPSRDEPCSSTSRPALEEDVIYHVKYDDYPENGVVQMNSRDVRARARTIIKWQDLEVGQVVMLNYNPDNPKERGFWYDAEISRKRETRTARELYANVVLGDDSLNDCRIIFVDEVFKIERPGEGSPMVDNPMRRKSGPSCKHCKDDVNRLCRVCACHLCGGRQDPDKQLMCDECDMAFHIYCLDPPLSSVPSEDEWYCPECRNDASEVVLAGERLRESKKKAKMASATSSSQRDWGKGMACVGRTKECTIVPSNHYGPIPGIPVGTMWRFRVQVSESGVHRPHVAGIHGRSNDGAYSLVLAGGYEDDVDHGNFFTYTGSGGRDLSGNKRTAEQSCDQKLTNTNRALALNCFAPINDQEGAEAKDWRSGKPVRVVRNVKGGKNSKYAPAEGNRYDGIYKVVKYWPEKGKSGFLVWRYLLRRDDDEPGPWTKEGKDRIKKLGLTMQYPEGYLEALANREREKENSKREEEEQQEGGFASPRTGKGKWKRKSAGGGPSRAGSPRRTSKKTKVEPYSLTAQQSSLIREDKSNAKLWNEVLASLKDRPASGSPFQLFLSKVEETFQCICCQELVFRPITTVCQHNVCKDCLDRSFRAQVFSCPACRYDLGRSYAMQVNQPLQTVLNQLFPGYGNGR
rCAG bind conf: r(CAG) RNA repeat binding, confirmation. shares compounds with rCAG binder. TO-PRO-1 dye displacement fluorescence. inhibition, % at 3 µM. 70% of 4,300 active. AID 652065;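 active = inhibition above a per-plate cutoff, the mean inhibition of sample wells plus 3 SD, cut at about 35% in these data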;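 also: loss of TO-PRO-1 fluorescence as compound displaces dye from 1x1 AA loop RNA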
dCAG dye counter: disrupts DNA CAG TO-PRO-1 complex, flagging rCAG hits | 94% of 4,300 active | shares compounds with rCAG binder | AID 652068 | d(CAG) DNA oligo TO-PRO-1 dye displacement, fluorescence | inhibition, % at 3 µM;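 active = inhibition above its plate's cutoff, the mean test-well inhibition plus 3 SD, cut at about 4.8% in these data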;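 also: hits displace the dye from DNA and so lower well fluorescence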
DNA CAG DR: DNA CAG dye complex inhibition, dose response counter-screen | shares compounds with rCAG binder | DNA CAG/GTC duplex TO-PRO-1 dye displacement fluorescence | IC50, µM | 20% of 250 active | AID 686960; in the data active = IC50 below about 10 µM
Hits are given with their value; 0 = inactive; - = no result given. This is a sample that favours compounds with a hit; in the whole collection about 3.1% have one here.

SMILES	rCAG binder	LEDGF integ inh	CSN inh	ATG4B inhibitor	MBD2 DNA inh	UHRF1 binding	rCAG bind conf	dCAG dye counter	others
COc1ccccc1Cc1c(-c2ccc(F)cc2)nc2c(C)cc(Br)cn12	0	0	0	-	0	0	-	-
Cc1ccc(-n2c(SCC(=O)Nc3cccc4ccccc34)nnc2-c2cnccn2)cc1	0	0	-	-	0	0	-	-
N#Cc1c(-c2ccccc2)cc(-c2cccs2)nc1SCC(=O)O	49.7	0	0	0	0	0	40.7	17.0
CC1(C(=O)NS(=O)(=O)c2ccc(F)cc2F)CCN1C(=O)Cc1ccc(-c2ccccc2)cc1 (stereo unspecified)	58.5	0	0	-	0	0	44.3	10.7
Cc1ccc(NC(=O)CSCc2ccco2)cc1	0	0	0	0	0	0	-	-
Cc1cc(C)cc(-n2cccc2/C=C2/C(=N)N3C(=NC2=O)SN=C3S(C)(=O)=O)c1	89	0	0	0	0	0	88	61
O=C(Nc1ccc(S(=O)(=O)Nc2ncccn2)cc1)c1ccccc1NS(=O)(=O)c1ccc(F)cc1	60	0	0	0	0	0	0	6.5
CCOC(=O)CC[C@@]1(C(=O)OCC)C[C@@H](CC(=O)NCCCN2CCCC2=O)C(=O)N2CCCC=C21	0	0	-	-	0	0	-	-
COc1ccc(/C(=N\Nc2ccccc2C(=O)O)c2ccccc2)cc1	50	0	0	0	0	0	43	12
NNC(=O)c1cc(NS(=O)(=O)c2cccs2)cc(NS(=O)(=O)c2cccs2)c1	41.9	0	0	0	0	0	0	4.7
Cc1ccc(-n2cccc2/C=C2/C(=N)N3C(=NC2=O)SN=C3S(C)(=O)=O)cc1	89	0	0	0	0	0	84	50
CC(C)=CCc1c(O)cc(O)c2c(=O)c3c(CC=C(C)C)c(O)ccc3oc12	-	-	-	0	-	-	-	-
CC1(C(=O)NS(=O)(=O)c2ccc(Cl)cc2)CCN1C(=O)CCc1ccc(Cl)cc1Cl (stereo unspecified)	52.5	0	0	-	0	0	49.4	12.5
O=C1CC(=O)NC(SCC(=O)Nc2ccccc2[N+](=O)[O-])=N1	41	0	0	0	0	0	52	24
O=C(O)CSc1c2c(nc3cc(C(=O)Nc4cccc(C(F)(F)F)c4)ccc13)CCC2	72	0	0	0	0	0	57	21
CN(c1ccccc1)S(=O)(=O)c1cccc(C(=O)Nc2nccs2)c1	0	0	0	0	0	0	-	-
CCOC(=O)c1csc(NC(=O)C2CCCN(S(=O)(=O)c3cc(OC)ccc3OC)C2)n1 (stereo unspecified)	0	0	-	-	0	0	-	-
CCOc1ccc(Br)cc1S(=O)(=O)Nc1ccc(Cl)c(S(=O)(=O)N(C)C)c1	36	0	0	0	0	0	0	9.0
N#Cc1c(Cl)c(Cl)c2nnc(-c3ccc(Br)cc3)n2c1Cl	44	0	-	-	0	0	40	11
COc1ccc(CN2C[C@]3(C=C(C)Cn4c(=O)n(-c5ccccc5)c(=O)n43)N=C2NC(=O)c2ccccc2)c(OC)c1	42	0	-	-	0	0	43	18
N#C/C(=N\Nc1ccc(S(=O)(=O)N2CCc3ccccc32)cc1)C(N)=S	85	0	0	0	0	0	62	27
O=C(c1ccoc1)N1CCN(c2cc(-c3ccco3)nc3cc(-c4ccco4)nn23)CC1	-	0	-	-	0	0	-	-
CCCCCCC(=O)NC1CCCCN(Cc2ccccc2C)C1=O (stereo unspecified)	0	0	-	-	0	0	-	-
Cc1ccc(Nc2cc(C)nc(-c3ccccc3O)n2)cc1	0	0	0	0	0	0	-	-
COCCCNc1nc2cc(OC)c(OC)cc2c2nc(-c3ccccc3)nn12	0	0	0	0	0	0	-	-
SMILES	rCAG binder	LEDGF integ inh	CSN inh	ATG4B inhibitor	MBD2 DNA inh	UHRF1 binding	rCAG bind conf	dCAG dye counter	others
O=C(O)CCC(=O)N1CCc2cc(S(=O)(=O)N(CCc3ccccc3)Cc3ccccc3)ccc21	63	0	0	0	0	0	70	30	DNA CAG DR=0
CC(COc1ccc(F)cc1)CN1CCC(C(O)(c2ccccc2)c2ccccc2)CC1 (stereo unspecified)	0	0	-	-	0	0	-	-
Fc1ccc(-c2nc3ccc(Br)cn3c2Cc2cccc(F)c2)cc1	48	0	0	-	0	0	0	9.0
COc1ccc(NS(=O)(=O)c2c(F)cc(F)c(Cl)c2F)cc1S(=O)(=O)N1CCCCC1	39.9	0	0	0	0	0	35.9	11.1
O=C(NC1CCC1)c1ccc(C#Cc2cccc(F)c2)cn1	0	0	-	-	0	0	-	-
CC1CCc2c(sc3nc(CN4CCOCC4)nc(NS(=O)(=O)c4cccc([N+](=O)[O-])c4)c23)C1 (stereo unspecified)	62	0	0	0	0	0	71	28	DNA CAG DR=0
COc1ccc(CCC[C@@H](CCC(=O)N(c2ccccc2)c2ccccc2)CCc2ccccc2)cc1	0	0	-	-	0	0	-	-
CC(C)(C)NC(=O)C(c1ccc(C#N)cc1)n1c(=O)c(-c2ccco2)nc2ccccc21 (stereo unspecified)	36.5	0	0	-	0	0	0	12.7
O=C1NC(c2ccc(-c3ccccc3[N+](=O)[O-])o2)C(C(=O)c2ccccc2)C(O)(C(F)(F)F)N1 (stereo unspecified)	53	0	0	0	0	0	0	0
O=S(=O)(Nc1ccc(S(=O)(=O)N2CCCCC2)cc1)c1ccc(Br)s1	60	0	0	0	0	0	60	16
Cc1ccc(S(=O)(=O)NCC(=O)OCC(=O)Nc2cccc(S(=O)(=O)NC3=NCCCCC3)c2)cc1C	0	0	0	0	0	0	-	-
Cc1ccccc1/C=N/Nc1nc2ccccc2[nH]1	0	0	0	0	0	0	-	-
N#CCC[C@@H]1CC[C@]2(CCCN(C(=O)C3CCCCC3)C2)O1	0	0	-	-	0	0	-	-
COc1cc(Cl)c(C)cc1NC(=O)CN1CCN(C(=O)c2cccs2)CC1	0	0	0	-	0	0	-	-
Cc1ccc(C(=O)N(NC2=NS(=O)(=O)c3ccccc32)S(=O)(=O)c2ccc(C)cc2)cc1	64	0	0	0	0	0	44	13
COc1cc(/C=C2/C(=N)N3C(=NC2=O)SN=C3S(C)(=O)=O)ccc1OS(=O)(=O)c1ccc(C)cc1	0	0	0	0	0	0	-	-
Cc1ccc(-c2nc3ccc(Br)cn3c2Cc2cccc(F)c2)cc1	0	0	0	-	0	0	-	-
